Laboratory results from ChEMBL document CHEMBL3739340, “Synthesis and Evaluation of Novel Erlotinib-NSAID Conjugates as More Comprehensive Anticancer Agents” (ACS Med Chem Lett, 2015).

Assays:
A-431 = assay: Antiproliferative activity against human A431 cells after 72 hrs by CCK-8 assay; assay type: functional, cell-based
[1] = Antiproliferative activity against human HCC827 cells after 72 hrs by CCK-8 assay; assay type: functional, cell-based; details: HCC827, 72 h
[2] = molecular target: T1, Prostaglandin G/H synthase 1 (Ovis aries, UniProt P05979); assay: Inhibition of Ovine COX-1 preincubated for 15 mins by fluorescence analysis
T1 sequence (P05979 whole entry): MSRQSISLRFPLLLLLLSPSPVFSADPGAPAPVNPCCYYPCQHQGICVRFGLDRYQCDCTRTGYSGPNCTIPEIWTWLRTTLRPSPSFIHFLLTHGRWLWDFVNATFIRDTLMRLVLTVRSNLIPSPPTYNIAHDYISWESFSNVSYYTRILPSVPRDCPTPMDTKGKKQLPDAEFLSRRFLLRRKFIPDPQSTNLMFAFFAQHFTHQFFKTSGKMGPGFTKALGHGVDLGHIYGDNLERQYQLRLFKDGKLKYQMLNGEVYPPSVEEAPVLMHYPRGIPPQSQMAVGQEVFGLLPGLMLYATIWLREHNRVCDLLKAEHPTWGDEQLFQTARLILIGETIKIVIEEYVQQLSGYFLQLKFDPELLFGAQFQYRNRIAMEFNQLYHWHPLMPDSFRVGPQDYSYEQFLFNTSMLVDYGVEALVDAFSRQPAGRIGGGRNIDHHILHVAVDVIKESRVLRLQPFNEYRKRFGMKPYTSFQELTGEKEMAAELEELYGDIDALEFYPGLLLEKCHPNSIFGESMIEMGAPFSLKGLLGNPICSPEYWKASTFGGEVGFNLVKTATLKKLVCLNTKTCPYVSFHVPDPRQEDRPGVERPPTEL

[3] = molecular target: Epidermal growth factor receptor (Homo sapiens, UniProt P00533); assay: Inhibition of EGFR (unknown origin) using tyrosine 4 as substrate by fluorescence analysis
[4] = Drug level in human HCC827 cells treated with 2-(4-(3-ethynylphenylamino)-6-(2-methoxyethoxy)quinazolin-7-yloxy)ethyl 2-(6-methoxynaphthalen-2-yl)propanoate by LC-MS/MS analysis; assay type: ADME, cell-based
How it was run: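 Conjugate added to culture medium (containing active serum) and incubated with HCC827 tumor cells for up to 24 h. Samples taken over time to follow hydrolysis of the conjugate and release of the parent molecules.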

[5] = Homo sapiens, A-431, 72 h, read-out: IC50

Epidermal growth factor receptor, sequence (P00533 whole entry): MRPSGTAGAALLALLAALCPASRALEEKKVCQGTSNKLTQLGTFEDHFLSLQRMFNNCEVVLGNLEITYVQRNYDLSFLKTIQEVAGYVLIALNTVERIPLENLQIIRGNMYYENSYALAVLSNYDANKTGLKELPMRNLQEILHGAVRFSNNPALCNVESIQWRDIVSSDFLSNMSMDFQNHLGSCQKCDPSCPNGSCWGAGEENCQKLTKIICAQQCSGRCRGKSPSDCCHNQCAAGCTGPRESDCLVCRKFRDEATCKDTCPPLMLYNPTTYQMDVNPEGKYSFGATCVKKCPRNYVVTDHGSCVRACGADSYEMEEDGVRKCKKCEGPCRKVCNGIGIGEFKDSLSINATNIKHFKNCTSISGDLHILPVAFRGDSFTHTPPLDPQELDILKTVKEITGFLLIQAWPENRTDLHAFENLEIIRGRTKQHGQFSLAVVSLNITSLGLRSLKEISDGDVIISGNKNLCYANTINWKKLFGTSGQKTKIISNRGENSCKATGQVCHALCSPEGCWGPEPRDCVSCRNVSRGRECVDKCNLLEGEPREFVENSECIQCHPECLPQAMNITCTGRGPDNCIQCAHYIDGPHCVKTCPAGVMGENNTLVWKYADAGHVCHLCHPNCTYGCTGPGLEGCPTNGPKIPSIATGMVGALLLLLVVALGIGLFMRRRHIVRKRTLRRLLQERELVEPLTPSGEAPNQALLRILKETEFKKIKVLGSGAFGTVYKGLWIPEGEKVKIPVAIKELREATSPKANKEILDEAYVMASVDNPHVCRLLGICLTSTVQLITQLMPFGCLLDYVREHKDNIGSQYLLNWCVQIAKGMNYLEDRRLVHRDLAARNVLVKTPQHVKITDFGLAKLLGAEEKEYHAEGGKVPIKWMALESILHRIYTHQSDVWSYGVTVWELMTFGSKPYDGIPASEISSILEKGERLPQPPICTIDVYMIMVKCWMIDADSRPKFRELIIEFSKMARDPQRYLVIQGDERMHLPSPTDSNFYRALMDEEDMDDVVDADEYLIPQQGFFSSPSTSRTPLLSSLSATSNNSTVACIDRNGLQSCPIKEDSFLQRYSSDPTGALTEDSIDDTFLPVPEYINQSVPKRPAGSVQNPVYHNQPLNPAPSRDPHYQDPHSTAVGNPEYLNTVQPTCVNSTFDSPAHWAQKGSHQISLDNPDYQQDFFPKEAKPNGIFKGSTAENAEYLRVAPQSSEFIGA

SMILES	IC50 (A-431; [5]) [nM]	IC50 [2] [nM]	IC50 [3] [nM]	IC50 (A-431; a-431)	Drug metabolism [4]	IC50 [1] [nM]
C#Cc1cccc(Nc2ncnc3cc(OCCOC)c(OCCOC(=O)Cc4c(C)n(C(=O)c5ccc(Cl)cc5)c5ccc(OC)cc45)cc23)c1	> 10000	–	–	–	–	1200
C#Cc1cccc(Nc2ncnc3cc(OCCOC(=O)Cc4c(C)n(C(=O)c5ccc(Cl)cc5)c5ccc(OC)cc45)c(OCCOC(=O)Cc4c(C)n(C(=O)c5ccc(Cl)cc5)c5ccc(OC)cc45)cc23)c1	> 10000	31400	33	–	–	1600
C#Cc1cccc(Nc2ncnc3cc(OCCOC)c(OCCOC(=O)C(C)c4cccc(C(=O)c5ccccc5)c4)cc23)c1 (stereo not drawn)	1700	–	–	–	–	300
C#Cc1cccc(Nc2ncnc3cc(OCCOC)c(OCCOC)cc23)c1 [ERLOTINIB]	–	> 10000	–	–	–	–
C#Cc1cccc(Nc2ncnc3cc(OCCOC(=O)c4ccccc4OC(C)=O)c(OCCOC(=O)c4ccccc4OC(C)=O)cc23)c1	> 10000	39600	34	–	–	900
C#Cc1cccc(Nc2ncnc3cc(OCCOC(=O)c4ccc(C(=O)Nc5ccc6c(c5)C(C)(C)CCC6(C)C)cc4)c(OCCOC)cc23)c1	> 10000	> 10000	32	–	–	200
C#Cc1cccc(Nc2ncnc3cc(OCCOC)c(OCCOC(=O)C(C)c4ccc5cc(OC)ccc5c4)cc23)c1 (stereo not drawn)	5000	–	–	–	–	500
C#Cc1cccc(Nc2ncnc3cc(OCCOC(=O)c4ccc(C(=O)Nc5ccc6c(c5)C(C)(C)CCC6(C)C)cc4)c(OCCOC(=O)c4ccc(C(=O)Nc5ccc6c(c5)C(C)(C)CCC6(C)C)cc4)cc23)c1	–	> 10000	880	Not Active	–	> 10000
C#Cc1cccc(Nc2ncnc3cc(OCCOC)c(OCCOC(=O)c4ccccc4OC(C)=O)cc23)c1	> 10000	–	–	–	–	100
C#Cc1cccc(Nc2ncnc3cc(OCCOC)c(OCCOC(=O)C(C)c4ccc(CC(C)C)cc4)cc23)c1 (stereo not drawn)	> 10000	–	–	–	–	> 10000
C#Cc1cccc(Nc2ncnc3cc(OCCOC(=O)C(C)c4ccc(CC(C)C)cc4)c(OCCOC(=O)C(C)c4ccc(CC(C)C)cc4)cc23)c1 (stereo not drawn)	–	> 10000	> 10000	Not Active	–	16500
C#Cc1cccc(Nc2ncnc3cc(OCCOC(=O)Cc4c(C)n(C(=O)c5ccc(Cl)cc5)c5ccc(OC)cc45)c(OCCOC)cc23)c1	> 10000	11300	27	–	–	900
C#Cc1cccc(Nc2ncnc3cc(OCCOC(=O)C(C)c4cccc(C(=O)c5ccccc5)c4)c(OCCOC(=O)C(C)c4cccc(C(=O)c5ccccc5)c4)cc23)c1 (stereo not drawn)	> 10000	–	–	–	–	2100
C#Cc1cccc(Nc2ncnc3cc(OCCOC)c(OCCOC(=O)CC4=C(C)/C(=C\c5ccc([S+](C)[O-])cc5)c5ccc(F)cc54)cc23)c1 (stereo not drawn)	4800	–	–	–	–	400
COc1ccc2cc(C(C)C(=O)O)ccc2c1 (racemic)	–	–	> 10000	–	metabolite_detected	–

Further lines, with some results ahead:

IC50 (A-431; [5]) [nM]	IC50 [2] [nM]	IC50 [3] [nM]	IC50 (A-431; a-431)	Drug metabolism [4]	SMILES	IC50 [1] [nM]
–	> 10000	390	Not Active	–	C#Cc1cccc(Nc2ncnc3cc(OCCOC(=O)C(C)c4ccc5cc(OC)ccc5c4)c(OCCOC(=O)C(C)c4ccc5cc(OC)ccc5c4)cc23)c1 (stereo not drawn)	2300
2200	44700	9	–	–	C#Cc1cccc(Nc2ncnc3cc(OCCOC(=O)C(C)c4ccc(CC(C)C)cc4)c(OCCOC)cc23)c1 (stereo not drawn)	400
–	–	> 10000	–	–	CC(C)Cc1ccc(C(C)C(=O)O)cc1 (stereo not drawn) [IBUPROFEN]	–
> 10000	> 10000	27	–	–	C#Cc1cccc(Nc2ncnc3cc(OCCOC(=O)CC4=C(C)/C(=C/c5ccc([S+](C)[O-])cc5)c5ccc(F)cc54)c(OCCOC(=O)CC4=C(C)/C(=C/c5ccc([S+](C)[O-])cc5)c5ccc(F)cc54)cc23)c1 (stereo not drawn)	3500
1270	> 10000	1	–	metabolite_detected	C#Cc1cccc(Nc2ncnc3cc(OCCO)c(OCCOC)cc23)c1	14
–	67	> 10000	–	–	CC(C(=O)O)c1cccc(C(=O)c2ccccc2)c1 (stereo not drawn) [KETOPROFEN]	–
1800	> 10000	5	–	–	C#Cc1cccc(Nc2ncnc3cc(OCCOC(=O)c4ccccc4OC(C)=O)c(OCCOC)cc23)c1	100
5400	> 10000	31	–	–	C#Cc1cccc(Nc2ncnc3cc(OCCOC(=O)CC4=C(C)/C(=C\c5ccc([S+](C)[O-])cc5)c5ccc(F)cc54)c(OCCOC)cc23)c1 (stereo not drawn)	300
–	–	> 10000	–	–	COc1ccc2c(c1)c(CC(=O)O)c(C)n2C(=O)c1ccc(Cl)cc1 [INDOMETHACIN]	–
–	–	> 10000	–	–	CC(=O)Oc1ccccc1C(=O)O [ASPIRIN]	–
–	16000	> 10000	–	–	CC1=C(CC(=O)O)c2cc(F)ccc2/C1=C\c1ccc([S+](C)[O-])cc1 (stereo not drawn)	–
